Compound activity: PubChem, several laboratories
Rin1 Abl inh: inhibitors of human Rin1-Abl protein interaction; P00519+Q13671; TR-FRET Rin1/Abl binding, biochemical; inhibition, % at 7.35 µM; 360,000 tested, 0.4% active; in the data active = inhibition above about 5%, passing the limit was not always enough
UBC13 polyUb: human UBC13 polyubiquitination inhibition | P61088 | 330,000 tested, 0.47% active | UBC13 polyubiquitin chain formation, TR-FRET | AID 485273 | inhibition, % at 20 µM; in the data active = inhibition above about 45%, passing the limit was not always enough; inconclusive = no clear call, values can overlap the other calls
ALR inh: inhibitors of human sulfhydryl oxidase ALR; AID 485317; inhibition, % (concentration not given with the values); 290,000 tested, 3.8% active; P55789; purified ALR, DTT oxidation, H2O2 HRP-luminol luminescence;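 active = mean replicate inhibition above about 79%, with every replicate also reaching it, limit read from the data; inconclusive = only one of the two criteria met; inactive = mean below limit and not every replicate reaching it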
Target sequence (P55789 whole entry, looked up): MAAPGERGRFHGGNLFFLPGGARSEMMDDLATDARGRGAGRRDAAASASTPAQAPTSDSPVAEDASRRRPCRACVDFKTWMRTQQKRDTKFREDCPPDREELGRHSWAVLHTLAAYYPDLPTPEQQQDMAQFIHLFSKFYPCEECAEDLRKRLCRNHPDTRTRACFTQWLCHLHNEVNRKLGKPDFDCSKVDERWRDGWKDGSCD
RBBP9 inhibitor: inhibitors of human serine hydrolase RBBP9; 220,000 tested, 0.2% active; AID 1515; recombinant RBBP9, FP-Rh probe fluorescence polarization; inhibition, % at 7.94 µM; O75884;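 active = inhibition above the campaign mean of all tested compounds plus 3 SD, cut at about 14% in these data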;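 note: plate controls were DMSO wells with RBBP9 for no effect and wells lacking RBBP9 protein for full effect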
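System: RBBP9 protein / Buffer or medium: Tris/NaCl buffer pH 8.0 with 0.1% Pluronic / Probe or stimulus: Serine-hydrolase probe FP-Rh, 375 nM pre-mixing / Dosing: 7.94 µM single dose, 0.794% DMSO / Times: enzyme-compound preincubation 30 min, then probe labeling 45 min, 25 °C / Technique: fluorescence polarization (mP), excitation 525 nm, emission 598 nm / Replication: singlicate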
UBC9 SUMO inh: inhibitors of human SUMOylation (UBC9); AID 2006; inhibition, % at 35 µM; 290,000 tested, 0.36% active; P63279; HTRF SUMOylation assay, SAE1/SAE2 + UBC9, in vitro; in the data active = inhibition above about 50%, passing the limit was not always enough; inconclusive = no clear call, values can overlap the other calls
Target sequence (P63279 whole entry, looked up): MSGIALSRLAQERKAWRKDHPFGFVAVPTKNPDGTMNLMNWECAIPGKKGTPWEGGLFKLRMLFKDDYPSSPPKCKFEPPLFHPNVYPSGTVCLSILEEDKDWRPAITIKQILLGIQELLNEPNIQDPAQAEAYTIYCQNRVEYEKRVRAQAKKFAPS
PREPL inh: inhibits the human prolyl oligopeptidase-like enzyme; AID 2751; Q4J6C6; recombinant PREPL, fluorescence polarization activity-based probe; inhibition, % at 5.96 µM; 320,000 tested, 0.68% active; in the data active = inhibition above about 43%;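 note: 0% = enzyme with DMSO and 100% = wells lacking enzyme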
Rin1 Abl conf: confirmation of inhibitors of human Rin1-Abl interaction | shares compounds with Rin1 Abl inh | TR-FRET Rin1-Abl binding, purified proteins | inhibition, % at 7.35 µM | 1,300 tested, 49% active | AID 602124
GFP quencher: counter-screen for Rin1-Abl inhibitors: GFP fluorescence quenchers | shares compounds with Rin1 Abl inh | inhibitors/quenchers counterscreen | inhibition, % at 6.75 µM | 1,300 tested, 8.5% active;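 note: ABL1-eGFP fusion protein alone without its partner RIN1-SBP; 0% = protein with vehicle and 100% = wells lacking protein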
GFP quench DR: GFP fluorescence interference dose response; IC50, µM; GFP fluorescence interference/quenching counterscreen; 230 tested, under 10 active; shares compounds with Rin1 Abl inh; call rule not given here;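 note: ABL1-eGFP fusion protein alone without its RIN1 binding partner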
The depositor's hits bear a star; u = inconclusive; x = no result given. This is a sample that favours compounds with a hit; in the whole collection about 4.3% have one here. Cut-off read from the data, not from the text of the source, unless noted: active = inhibition above about 6.5%; inactive = the rest.

SMILES	Rin1 Abl inh	UBC13 polyUb	ALR inh	RBBP9 inhibitor	UBC9 SUMO inh	PREPL inh	Rin1 Abl conf	GFP quencher	others
CC1=C(C)C(=O)C(N2CCOCC2)=CC1=O	1	x	x	-2	-10	x	x	x
O=C(c1ccc2c(c1)OCO2)N1CCN(c2ncccn2)CC1	5.3*	-3	6	-3	-2	5	-1	-3
CCOC(=O)c1ccc(NC(=O)COc2ccccc2CNCCc2ccccc2)cc1	19*	44	-5	1	-20	-52	24*	1	GFP quench DR=>68
Cc1c(NC(=O)CSc2ncccn2)c(=O)n(-c2ccccc2)n1C	5.4*	-16	x	-2	3	1	2	-1
CCc1cc(=O)n2[nH]c(C)c(-c3ccc(OC)cc3)c2n1	-2	-1	33	x	-8	12	x	x
COc1cccc(NC(=O)CN(C)C(=O)c2ccc3c(c2)CC(c2ccccc2)OC3=O)c1 (centres undefined)	2	10	-3	x	x	4	x	x
COc1ccc(N2CCN(C(=O)c3ccc(C)c(Cl)c3)CC2)cc1	-1	5	13	-3	5	14	x	x
O=C(Cn1cc(COc2ccccc2[N+](=O)[O-])nn1)c1ccc(O)cc1	7.7*	x	x	x	x	x	-1	2
COc1ccc(NC(=O)Cn2nc(C(=O)O)c3ccccc3c2=O)cc1Cl	-1	-1	-4	x	7	-7	x	x
CC1(C)Cc2nc3nc(SCC(=O)NCc4ccccc4)n(-c4ccccc4)c(=O)c3cc2CO1	x	x	x	7	16	x	x	x
O=C(NN1C(=O)/C(=C/c2ccc(O)c(O)c2)SC1=S)c1ccccc1	7.5*	-98	99*	x	24	-46	6.6*	12*
COc1ccc(C2c3c(nc[nH]c3=O)Oc3nc[nH]c(=O)c32)cc1	50*	3	1	x	6	-2	64*	-2	GFP quench DR=>68
Cc1cc(=O)n(C2CCS(=O)(=O)C2)[nH]1 (centres undefined)	12*	-10	-6	-10	90*	13	0	-1
CCN(CC)CCCNC(=O)c1cc2c(-c3cccc(OC)c3)nn(C)c2s1	1	33	3	x	26	-5	x	x
O=C(CCc1cnccn1)NC1CCCc2c1cnn2-c1ccc(F)cc1F (centres undefined)	-2	5	-4	0	4	-3	x	x
O=C(NN1CCOCC1)C12CC3CC(CC(C3)C1)C2	-4	-3	-8	3	-12	6	x	x
CN(CCc1ccccc1)C(=O)c1ccc(NC(=O)Cc2ccc(NC(=O)C3CCN(C(=O)C4CCC4)CC3)cc2)cc1	27*	x	x	x	x	x	26*	2	GFP quench DR=>67
COc1ccc(/C=C/CN2CCC(Oc3ccc(C(=O)N4CCCCC4)cc3)CC2)cc1	7.2*	5	23	x	7	16	3	-1
CCC(=O)NC(c1cccs1)c1cc([N+](=O)[O-])c2cccnc2c1O (centres undefined)	10*	-60	x	-9	-9	3	6.3*	9.3*
COc1ccc(/C=C(\C#N)c2n[nH]c(Cn3cncn3)n2)cc1	0	-3	46	-16	13	17	x	x
CCS(=O)(=O)C1=NN2C(=N)/C(=C\c3ccc(OS(=O)(=O)c4ccccc4)c(OC)c3)C(=O)N=C2S1	x	-19	u	x	8	2	x	x
Cn1cc([C@@H]2C[C@H]3CN(C4CCCC4)C(=O)[C@]34CCCN24)c(-c2ccccc2)n1	-1	6	0	4	-3	5	x	x
CC(Oc1ccc(Cl)cc1Cl)C(=O)Nc1cccc(O)c1 (centres undefined)	1	6	23	0	-12	-19	x	x
COc1cccc(N(CC(=O)NCC2CCCO2)C(=O)CNS(=O)(=O)c2ccccc2)c1 (centres undefined)	9.8*	5	-5	-1	9	-2	-1	-1
O=C(Nc1ccc(O)cc1C(=O)O)c1cccc(Br)c1	16*	-6	31	-2	20	14	24*	-1	GFP quench DR=>68
